Assay results: ChEMBL document CHEMBL2040730, “Synthesis of berbamine acetyl glycosides and evaluation of antitumor activity” (Eur J Med Chem, 2012)

Tests used:
Format in all cases: functional, cell-based
K562 = experiment: Cytotoxicity against human K562 cells after 2 days by MTT assay
Outline: (§1)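 Cells were seeded at 5 × 10³ per well and exposed to eight compound concentrations (50, 25, 12.5, 6.25, 3.13, 1.56, 0.78, 0.39), with positive and blank controls. Incubation was 2 days at 37 °C and 5% CO₂. MTT (5 mg/mL stock) was then added for 4 h. After the supernatant was removed, formazan was dissolved in DMSO for 20 min at room temperature. OD was read at 570 nm, and viability was expressed as % of compound-free medium controls.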

A549 = experiment: Cytotoxicity against human A549 cells after 2 days by MTT assay; outline: as §1
L1210 = experiment: Cytotoxicity against mouse L1210 cells after 2 days by MTT assay; outline: as §1

Structure (SMILES)	IC50 (K562; Homo sapiens, K562, 48 h) [nM]	IC50 (A549; Homo sapiens, A549, 48 h) [nM]	IC50 (L1210; Mus musculus, L1210, 48 h) [nM]	IC50 (K562; k562) [nM]	IC50 (L1210; l1210) [nM]	IC50 (A549; a549) [nM]
COc1cc2c3cc1Oc1c(OC)c(OC)cc4c1[C@@H](Cc1ccc(O[C@@H]5O[C@H](COC(C)=O)[C@@H](OC(C)=O)[C@H](OC(C)=O)[C@H]5OC(C)=O)c(c1)Oc1ccc(cc1)C[C@@H]3N(C)CC2)N(C)CC4	1960	29500	570	–	–	–
COc1cc2c3cc1Oc1c(OC)c(OC)cc4c1[C@@H](Cc1ccc(O[C@@H]5O[C@H](COC(C)=O)[C@H](OC(C)=O)[C@H](OC(C)=O)[C@H]5OC(C)=O)c(c1)Oc1ccc(cc1)C[C@@H]3N(C)CC2)N(C)CC4	2030	43000	2170	–	–	–
COc1cc2c3cc1Oc1c(OC)c(OC)cc4c1[C@@H](Cc1ccc(O[C@@H]5OC[C@@H](OC(C)=O)[C@H](OC(C)=O)[C@H]5OC(C)=O)c(c1)Oc1ccc(cc1)C[C@@H]3N(C)CC2)N(C)CC4	1550	≥ 50000	1270	–	–	–
COc1cc2c3cc1Oc1c(OC)c(OC)cc4c1[C@@H](Cc1ccc(O[C@@H]5O[C@H](COC(C)=O)[C@@H](O[C@@H]6O[C@H](COC(C)=O)[C@@H](OC(C)=O)[C@H](OC(C)=O)[C@H]6OC(C)=O)[C@H](OC(C)=O)[C@H]5OC(C)=O)c(c1)Oc1ccc(cc1)C[C@@H]3N(C)CC2)N(C)CC4 [listing 1 of 2 here]	–	27800	–	2230	300	–
COc1cc2c3cc1Oc1c(OC)c(OC)cc4c1[C@@H](Cc1ccc(O[C@@H]5O[C@H](COC(C)=O)[C@@H](O[C@@H]6O[C@H](COC(C)=O)[C@H](OC(C)=O)[C@H](OC(C)=O)[C@H]6OC(C)=O)[C@H](OC(C)=O)[C@H]5OC(C)=O)c(c1)Oc1ccc(cc1)C[C@@H]3N(C)CC2)N(C)CC4	3560	≥ 50000	2030	–	–	–
COc1cc2c3cc1Oc1c(OC)c(OC)cc4c1[C@@H](Cc1ccc(O[C@H]5O[C@@H](COC(C)=O)[C@H](OC(C)=O)[C@@H](OC(C)=O)[C@@H]5OC(C)=O)c(c1)Oc1ccc(cc1)C[C@@H]3N(C)CC2)N(C)CC4	≥ 50000	≥ 50000	2740	–	–	–
COc1cc2c3cc1Oc1c(OC)c(OC)cc4c1[C@@H](Cc1ccc(O[C@@H]5O[C@H](CO)[C@@H](O[C@@H]6O[C@H](CO)[C@@H](O)[C@H](O)[C@H]6O)[C@H](O)[C@H]5O)c(c1)Oc1ccc(cc1)C[C@@H]3N(C)CC2)N(C)CC4	≥ 50000	≥ 50000	10600	–	–	–
COc1cc2c3cc1Oc1c(OC)c(OC)cc4c1[C@@H](Cc1ccc(O)c(c1)Oc1ccc(cc1)C[C@@H]3N(C)CC2)N(C)CC4	4000	39700	2730	–	–	–
COc1cc2c3cc1Oc1c(OC)c(OC)cc4c1[C@@H](Cc1ccc(O[C@@H]5O[C@H](COC(C)=O)[C@@H](O[C@@H]6O[C@H](COC(C)=O)[C@@H](OC(C)=O)[C@H](OC(C)=O)[C@H]6OC(C)=O)[C@H](OC(C)=O)[C@H]5OC(C)=O)c(c1)Oc1ccc(cc1)C[C@@H]3N(C)CC2)N(C)CC4 [listing 2 of 2 here]	–	–	–	≥ 50000	1850	≥ 50000
